Consider three molecules from article PMC4459094 (FEBS Open Bio, 2015).

One test has as its system hMIP. To be noted: continuous activity assay with fluorogenic substrate Abz-GFSPFRQ-EDDnp; cited from earlier work.
Test [1] concerns the target T1, recombinant human mitochondrial intermediate peptidase (hMIP) (Homo sapiens, UniProt Q99797).
T1 sequence (Q99797 36-713): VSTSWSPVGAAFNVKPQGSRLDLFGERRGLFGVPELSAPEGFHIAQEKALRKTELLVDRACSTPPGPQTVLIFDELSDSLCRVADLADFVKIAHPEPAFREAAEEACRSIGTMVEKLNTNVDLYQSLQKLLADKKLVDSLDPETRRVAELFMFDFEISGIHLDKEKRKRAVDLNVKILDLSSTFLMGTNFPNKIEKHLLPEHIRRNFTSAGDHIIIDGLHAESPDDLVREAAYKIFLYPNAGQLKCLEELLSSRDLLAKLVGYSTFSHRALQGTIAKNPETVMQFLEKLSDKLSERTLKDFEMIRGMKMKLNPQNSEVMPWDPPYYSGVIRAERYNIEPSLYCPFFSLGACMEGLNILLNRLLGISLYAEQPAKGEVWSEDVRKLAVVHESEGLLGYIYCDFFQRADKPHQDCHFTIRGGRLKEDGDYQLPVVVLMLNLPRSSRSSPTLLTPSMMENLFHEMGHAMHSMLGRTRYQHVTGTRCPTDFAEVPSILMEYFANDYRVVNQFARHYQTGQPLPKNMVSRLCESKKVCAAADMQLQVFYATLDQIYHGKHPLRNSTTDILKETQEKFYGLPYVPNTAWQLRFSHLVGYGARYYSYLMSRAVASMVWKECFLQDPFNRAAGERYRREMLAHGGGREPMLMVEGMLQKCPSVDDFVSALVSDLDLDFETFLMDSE
The experiment in a line: Hydrolysis of FRET peptides by hMIP in solution. In kind it is biochemical. To be noted: analogue without the P8 and P5 versus Abz-FRSGQPLQNKVQLQ-EDDnp. Put shortly:
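Recombinant human MIP with an N-terminal His6 tag replacing the mitochondrial signal sequence, expressed in E. coli BL21(DE3)pLysS and purified by Ni-affinity then anion-exchange chromatography. Abz/EDDnp FRET peptide hydrolysis was followed fluorometrically (ex 320, em 420 nm). Rates were converted to moles per second using standard peptide fluorescence before and after total hydrolysis, with under 10% substrate consumed. kcat, KM and kcat/KM are given as means ± SD.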

In the case of `C[C@H](CS)C(=O)N1CCC[C@H]1C(=O)O` [captopril], in the test with hMIP, the “inhibition of hMIP” value is reported as “small level of inhibition”.

On to `O=C(O)CNC(=O)C(CS)Cc1ccccc1` (stereo not drawn) [thiorphan], for which the “inhibition of hMIP” value with hMIP was “small level of inhibition”. Turning to “Abz-QPLQNKVQ-EDDnp [Abz-QPLQ↓NKVQ-EDDnp]”, the “fold lower specificity constant than Abz-FRSGQPLQNKVQLQ-EDDnp” value in test [1] was 7 fold.
